Biofilm kill mix: mixture kills Candida albicans biofilm cells. C. albicans biofilm persisters + clotrimazole, fluorescence viability; primary screen in compound mixtures of four per well. inhibition, % at 7.6 µM. hit rate 0.02% among 120,000;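 active means inhibition above 30.3% in the primary screen of four-compound pools, then above 30% when the compound was retested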;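 further: compounds exposed to preformed 24 h biofilms for 48 h; 0% = untreated biofilm control and 100% = clotrimazole plus chlorhexidine kill blank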
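Probe or stimulus – Clotrimazole 50 µg/mL co-treatment · System – C. albicans biofilms · Schedule – 24 h biofilm formation, then 48 h compound exposure, 37 °C · Evaluation – percent inhibition of biofilm viability · Technique – 2-h Alamar Blue fluorescence, 535/590 nm excitation/emission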
Mcl1 Noxa PPI: Mcl-1/Noxa interaction inhibition; hit rate 1.5% among 220,000; inhibition, % at 21.7 µM; TR-FRET Mcl-1/Noxa peptide binding, 2 h; Q07820;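 active means compounds that cut the protein-peptide binding signal by more than 50% relative to plate controls in a single-dose test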;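 further: His-tagged Mcl-1 with rhodamine Noxa BH3 peptide and terbium anti-His antibody; 0% = Mcl-1 plus Noxa peptide wells and 100% = peptide-only wells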
Target sequence (Q07820 whole entry, looked up): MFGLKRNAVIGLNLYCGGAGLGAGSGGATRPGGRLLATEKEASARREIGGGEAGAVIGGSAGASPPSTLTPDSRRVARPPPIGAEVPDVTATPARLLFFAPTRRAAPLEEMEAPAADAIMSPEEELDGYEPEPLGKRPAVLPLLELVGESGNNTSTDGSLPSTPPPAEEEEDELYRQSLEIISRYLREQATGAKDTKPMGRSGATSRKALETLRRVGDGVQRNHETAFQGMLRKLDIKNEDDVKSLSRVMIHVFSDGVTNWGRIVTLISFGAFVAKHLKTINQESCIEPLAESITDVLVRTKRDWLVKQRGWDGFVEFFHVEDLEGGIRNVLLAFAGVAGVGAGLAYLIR
m-calpain inh: blocks pig calpain II enzyme activity | inhibition, % at 16 µM | hit rate 0.37% among 220,000 | purified calpain II, fluorogenic peptide substrate, 30 min;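 active means inhibition above about 50%, limit read from the data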
Arbovirus inh: antivirals against arbovirus infection | arbovirus infection cell-based antiviral screen | inhibition, % at 10 µM | hit rate 0.37% among 200,000; in the data active means inhibition above about 30%
Mcl1 Bid PPI: disrupts binding of human Mcl-1 to Bid peptide. Q07820. TR-FRET Mcl-1/Bid-Dy647 peptide binding, 1536-well. inhibition, % at 21.7 µM. hit rate 0.97% among 220,000. AID 1021;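 active means compounds that cut the binding signal by more than half at the single screening dose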;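 further: His-tagged Mcl-1 with europium anti-His antibody binding Bid BH3 peptide; 0% = Mcl-1 plus peptide wells and 100% = peptide-only wells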
Bim-Mcl-1: inhibitors of Bim-Mcl-1 interaction, human | Q07820 | Bead-based flow cytometry, Bim peptide-Mcl-1 binding | inhibition, % at 10 µM | hit rate 0.1% among 190,000; in the data active means inhibition above about 40%;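 further: 0% = no compound tracer wells and 100% = peptide blocker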
An asterisk follows results filed as active; . = no result given. The list is not random: actives were taken first. Their share in the collection is about 2.8%.

SMILES	Biofilm kill mix	Mcl1 Noxa PPI	m-calpain inh	Arbovirus inh	Mcl1 Bid PPI	Bim-Mcl-1
Oc1cccc(C=NCc2ccccc2)c1O	.	23	-57	4	-10	-1
COC(=O)c1cc(O)cc(OC)c1Oc1cc(C)cc(O)c1C(=O)O	13	85*	2	.	-98	.
CC(C)CC(=O)Nc1ccc(-c2nnn(CC(=O)NCc3ccco3)n2)cc1	15	4	-53	-9	-17	-2
CCNc1nc(NC(C)CC)nc(Oc2ccc(OCC)nn2)n1 (stereo not drawn)	9	0	-6	-11	-31	0
Oc1c(C(c2cccs2)N2CCN(c3ccccc3)CC2)ccc2cccnc12 (stereo not drawn)	.	85*	5	-36	65*	-6
O=C(Nc1cccnc1)c1cccc(-c2cc3ccccc3oc2=O)c1	12	28	1	-3	57*	-1
C/C(=N\NC(=O)c1c(Cl)c(C)nn1C)c1ccc(NC(=O)COc2ccc(Cl)cc2C)cc1	.	-5	-285	-8	0	-3
CC(=O)N1CCN(c2ccc(NCc3ccc(C)cc3)cc2)CC1	.	53*	9	-13	-11	0
O=C(CN1C(=O)c2cccc3cccc(c23)C1=O)NCCN1CCOCC1	5	9	-8	5	-40	-4
CCN1/C(=C\C=C2\C(=O)N(c3ccccc3)C(=S)N2C)Sc2ccccc21	18	60*	46	-12	78*	-5
CC1=Nc2ccccc2N=C(NC(=O)CN2CCN(c3ccccc3)CC2)C1c1ccccc1 (stereo not drawn)	16	12	57*	-6	-12	0
Cn1c(NCc2ccccc2)nc2c1c(=O)n(Cc1ccccc1)c(=O)n2C	.	4	62*	2	-3	1
O=C(COC(=O)CCCc1nc2ccccc2s1)Nc1ncc(Cl)cc1Cl	21	28	-7	2	-24	-5
